Key:
[1] = Concentration which reduced the viability of the uninfected MT-4 cells to 50% compared to untreated control cells; settings: MT4
[2] = molecular target: Human immunodeficiency virus type 1 reverse transcriptase (Human immunodeficiency virus 1, UniProt Q72547); assay: Inhibition of HIV-1 reverse transcriptase using rCdG as template and dGTP as substrate
[3] = molecular target: Human immunodeficiency virus type 1 reverse transcriptase (Human immunodeficiency virus 1) (UniProt Q72547); assay: Concentration which reduced the cytopathic effect of HIV-1 in MT-4 infected cells; format: functional, cell-based
Procedure, shortened: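 MT4 cells at 2 × 10⁵ cells/mL in RPMI 1640 with 10% FCS, penicillin and streptomycin (2 × 10⁴ cells/well). Compounds added from DMSO stocks diluted in medium (final DMSO ≤1%), then HIV-1 IIIB at 10 TCID₅₀/well. After 6 days in CO₂, surviving cells read by XTT. ED₅₀ is the concentration reducing virus cytopathic effect, mean of at least two experiments.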

| SMILES | CD50 [1] | IC50 [2] | ED50 [3] |
| --- | --- | --- | --- |
| CCc1cc(NCc2nc3c(Cl)ccc(Cl)c3o2)c(O)nc1C [L-697661] | 114 µM | 100 nM | 0.065 µM |
| O=C(NCCc1ccccc1)Nc1nccs1 | 113 µM | > 10000 nM | > 10 µM |
| CCOc1cccc(F)c1CCNC(=S)Nc1ccc(C)cn1 | 60 µM | 4.5 nM | 0.2 µM |
| S=C(NCCc1ccccc1)Nc1ncccc1Br | 297 µM | > 10000 nM | > 10 µM |
| S=C(NCCc1ccccc1)Nc1nncs1 |  | 1900 nM | 5.3 µM |
| S=C(NCCc1ccccc1)Nc1ncc(Cl)s1 | 15 µM | 2400 nM | 2.7 µM |
| CC(C/N=C(\S)Nc1nccs1)c1ccccc1 (centres undefined) | 108 µM |  | 1.2 µM |
| S=C(NCCc1ccccn1)Nc1nccs1 | 76 µM | 200 nM | 1.3 µM |
| CCc1csc(NC(=S)NCCc2ccccc2)n1 | > 340 µM | 600 nM | 0.7 µM |
| Fc1ccccc1CCNC(=S)Nc1nccs1 | 75 µM | 60 nM | 0.1 µM |
| CC(C)Oc1cccc(CCNC(=S)Nc2nccs2)c1 | 16 µM | 400 nM | 0.4 µM |
| Fc1cccc(F)c1CCNC(=S)Nc1nccs1 | 33 µM | 10 nM | 0.02 µM |
| S=C(NCCc1ccco1)Nc1nccs1 | 89 µM | 650 nM | 5.2 µM |
| Fc1ccc(CCNC(=S)Nc2nccs2)cc1 | 78 µM | 1000 nM | 3.3 µM |
| Oc1ccccc1CCNC(=S)Nc1nccs1 | 100 µM | 1100 nM | 4 µM |
| CCCCCCOc1cccc(CC/N=C(\S)Nc2nccs2)c1 | 8 µM | > 10000 nM | > 10 µM |
| COc1cccc(CCNC(=S)Nc2nccs2)c1 | 143 µM | 150 nM | 0.6 µM |
| Fc1cccc(CCNC(=S)Nc2nccs2)c1 | 78 µM | 150 nM | 0.25 µM |
| Cc1csc(NC(=S)NCCc2ccccc2)n1 | > 360 µM | 100 nM | 0.4 µM |
| Cc1ccc(NC(=S)NCCc2ccccc2)nc1 |  | 30 nM | 0.15 µM |
| S=C(NCCc1ccncc1)Nc1nccs1 | 113 µM | > 10000 nM | > 10 µM |
| Cc1ccc(NC(=S)NCCc2ccccn2)nc1 | 73 µM | 50 nM | 0.3 µM |
| CCOc1cccc(CCNC(=S)Nc2nccs2)c1 | 91 µM | 60 nM | 0.15 µM |

| SMILES | CD50 [1] | IC50 [2] | ED50 [3] |
| --- | --- | --- | --- |
| COc1cccc(F)c1CCNC(=S)Nc1nccs1 | 51 µM | 10 nM | 0.3 µM |
| COc1ccc(Br)cc1CCNC(=S)Nc1nccs1 | 94 µM | 30 nM | 0.05 µM |
| S=C(NCc1ccccc1)Nc1nccs1 | 120 µM | 1200 nM | > 10 µM |
| Cc1ccc(NC(=S)NCCc2c(F)cccc2F)nc1 | > 325 µM | 3 nM | 0.01 µM |
| CCCOc1cccc(CCNC(=S)Nc2nccs2)c1 | 75 µM | 200 nM | 2.2 µM |
| CC(C)=CCN1Cc2cc(Cl)cc3[nH]c(=S)n(c23)C[C@@H]1C |  | 200 nM | 0.25 µM |
| Fc1cccc(F)c1CC/N=C(\S)Nc1ccc(Br)cn1 | 67 µM |  | 0.01 µM |
| FC(F)(F)c1csc(NC(=S)NCCc2ccccc2)n1 | 9 µM | 550 nM | 0.5 µM |
| COc1ccccc1CCNC(=S)Nc1nccs1 | 102 µM | 40 nM | 0.4 µM |
| S=C(NCCc1ccccc1)Nc1cc[nH]n1 | 122 µM | > 10000 nM | > 10 µM |
| CC(Cc1ccccc1)/N=C(\S)Nc1nccs1 (centres undefined) | 87 µM | > 10000 nM | > 10 µM |
| CCOc1cccc(F)c1CCNC(=S)Nc1ccc(Br)cn1 | 50 µM | 6 nM | 0.02 µM |
| S=C(NCCc1ccccc1Cl)Nc1nccs1 | 100 µM | 600 nM | 0.4 µM |
| CCOc1cccc(F)c1CCNC(=S)Nc1nccs1 | 37 µM | 10 nM | 0.2 µM |
| COc1ccc(OC)c(CCNC(=S)Nc2nccs2)c1 | 86 µM | 200 nM | 0.4 µM |
| O=[N+]([O-])c1ccccc1CCNC(=S)Nc1nccs1 | 123 µM | 150 nM | 1.1 µM |
| [N-]=[N+]=Nc1ccccc1CCNC(=S)Nc1nccs1 |  | 30 nM |  |
| S=C(NCCc1ccccc1)Nc1nc2ccccc2s1 |  | 200 nM | 1.1 µM |
| CC(C)c1csc(NC(=S)NCCc2ccccc2)n1 | > 330 µM | 200 nM | 1.3 µM |
| S=C(NCCc1ccccc1)Nc1cnccn1 | > 390 µM | 3900 nM | > 10 µM |
| N#Cc1csc(NC(=S)NCCc2c(F)cccc2F)n1 | 10 µM | 6 nM | 0.03 µM |
| CN(/C(S)=N/CCc1ccccc1)c1nccs1 | 65 µM | 1500 nM | 10 µM |
| Cc1cn([C@H]2C[C@H](N=[N+]=[N-])[C@@H](CO)O2)c(=O)[nH]c1=O |  |  | 0.007 µM |

| SMILES | CD50 [1] | IC50 [2] | ED50 [3] |
| --- | --- | --- | --- |
| COc1ccc(CCNC(=S)Nc2nccs2)cc1 | 68 µM | 350 nM | 5.5 µM |
| S=C(NCCc1ccccc1)Nc1nccs1 |  | 900 nM | 1.3 µM |
| CCCc1csc(NC(=S)NCCc2ccccc2)n1 | > 330 µM | 350 nM | 1.6 µM |
| CCOC(=O)c1csc(NC(=S)NCCc2ccccc2)n1 | 60 µM | 200 nM | 0.5 µM |
| Fc1cccc(F)c1CCNC(=S)Nc1ccc(Br)cn1 |  | 1 nM |  |
| COc1cccc(OC)c1CCNC(=S)Nc1nccs1 | 37 µM | 90 nM | 0.09 µM |
| CCCCc1csc(NC(=S)NCCc2ccccc2)n1 | 313 µM | 2500 nM | 1.3 µM |
| O=C(O)c1csc(/N=C(\S)NCCc2ccccc2)n1 | > 325 µM | > 10000 nM | > 10 µM |
| Cc1ccnc2c1NC(=O)c1cccnc1N2C1CC1 |  |  | 0.15 µM |
| Fc1cccc(Cl)c1CCNC(=S)Nc1nccs1 | 111 µM | 6 nM | 0.05 µM |
| CCc1csc(NC(=S)NCCc2c(F)cccc2F)n1 | > 305 µM | 5.5 nM | 0.08 µM |
| Cc1ccccc1CCNC(=S)Nc1nccs1 | 72 µM | 80 nM | 0.95 µM |
| CC(CNC(=S)Nc1nccs1)c1ccccc1 (centres undefined) |  | 450 nM |  |
| S=C(NCCc1ccccc1)Nc1ccccn1 |  | 20 nM | 0.2 µM |
| S=C(NCCc1cccc(Oc2ccccc2)c1)Nc1nccs1 | 14 µM | 1100 nM | 2.8 µM |
| S=C(NCCc1cccnc1)Nc1nccs1 | 83 µM | > 10000 nM | 6.4 µM |
| [N-]=[N+]=Nc1ccccc1CC/N=C(\S)Nc1nccs1 | 92 µM |  | 0.1 µM |
| S=C(NCCc1ccccn1)Nc1ccc(Br)cn1 |  |  | 0.02 µM |
| N#Cc1csc(NC(=S)NCCc2ccccc2)n1 |  | 200 nM | 0.2 µM |
| CN(CCc1ccccc1)/C(S)=N\c1nccs1 | 29 µM | > 10000 nM | > 10 µM |
| Cn1cccc1CC/N=C(\S)Nc1nccs1 | 143 µM | 1900 nM | > 10 µM |
| S=C(NCCCc1ccccc1)Nc1nccs1 | > 360 µM | 4500 nM | > 10 µM |
| S=C(NCCc1ccccc1)Nc1ccc(Br)cn1 |  | 15 nM | 0.05 µM |
